# Hits are enriched below; roughly 3.1% of the tested compounds scored in any of these assays.
# Cneo AK release: Cryptococcus neoformans lysis via adenylate kinase release | C. neoformans lysis, adenylate kinase release luminescence, 4 h; normalised: neutral wells 0, clomiphene wells 100 | lysis activity, % at 15 µM | 360,000 compounds, 0.2% hits | AID 651654;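 active = mean lysis activity across replicates of at least 80%, whatever share of replicates individually reach that level; inactive = mean lysis activity below 80%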
#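 Assay system: C. neoformans cells. Amount: yeast cell density of 5 × 10^6 cells/mL. Technique: AK luminescence. Buffer or medium: YPD. Times: static 4 h at 37 °C with compound, 1 h detection. Dosing: single-point compound dose. Read-out: lysis from increased AK signal.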
# DENV2 CPE rescue: protects cells from dengue virus 2 cytopathic effect; DENV2-infected cells, cytopathic effect rescue, plate reader; CPE inhibition, % at 9.99 µM; 350,000 compounds, 1.7% hits; AID 651640; in the data active = CPE inhibition above about 20%, passing the limit was not always enough; inconclusive = no clear call, values can overlap the other calls; tested in BHK-21 cells;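 note: 0% = median of neutral control wells and 100% = median of positive control wells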
# E-sel inducer: induces E-selectin expression in human endothelial cells; P16581; HUVEC E-selectin immunofluorescence imaging; normalized: neutral wells 0, TNF-alpha wells 100; activation, % at 7.58 µM; 260,000 compounds, 0.37% hits; AID 686992;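 active = mean E-selectin-positive cell signal at least 10% of the positive control, reached in at least 60% of replicates, without over 20% cell loss; inconclusive = no rule given, readout overlaps actives, possibly toxicity-flagged; inactive = the rest, including those meeting only one limit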
# Target sequence (P16581 whole entry, looked up): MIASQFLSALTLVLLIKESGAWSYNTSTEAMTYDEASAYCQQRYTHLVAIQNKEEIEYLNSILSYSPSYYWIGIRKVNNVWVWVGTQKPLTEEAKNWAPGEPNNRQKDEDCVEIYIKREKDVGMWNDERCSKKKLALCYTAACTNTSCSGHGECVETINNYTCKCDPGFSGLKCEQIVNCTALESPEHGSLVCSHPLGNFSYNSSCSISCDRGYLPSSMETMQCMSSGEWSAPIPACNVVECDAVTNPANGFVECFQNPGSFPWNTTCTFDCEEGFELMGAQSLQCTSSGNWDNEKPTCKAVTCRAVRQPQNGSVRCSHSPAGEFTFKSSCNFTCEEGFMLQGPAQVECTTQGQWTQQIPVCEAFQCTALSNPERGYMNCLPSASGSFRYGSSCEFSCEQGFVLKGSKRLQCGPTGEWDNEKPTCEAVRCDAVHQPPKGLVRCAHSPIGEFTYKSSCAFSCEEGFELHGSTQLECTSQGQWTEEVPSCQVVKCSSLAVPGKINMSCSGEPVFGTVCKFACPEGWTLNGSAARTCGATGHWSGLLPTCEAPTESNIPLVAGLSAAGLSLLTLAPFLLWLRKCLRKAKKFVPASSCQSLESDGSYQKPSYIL
#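 assay system = HUVEC, human umbilical vein endothelial cells | input = 3,000 HUVEC seeded per well | medium = EGM-2 growth medium on 0.1% gelatin-coated wells | dosing = one compound dose added by pin transfer | signal = immunofluorescence imaging | read-out basis = % PE-positive cells | control set = TNF-alpha, DMSO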
# Ecoli rRNA inh: inhibitors of bacterial rRNA selective over humanized ribosomes; GFP signal change (wild-type ribosome), % (no concentration beside the values); E. coli WT GFP vs humanized-ribosome RFP mutants, fluorescence, 24 h; hits give low values; DMSO median 0, no signal -100; 350,000 compounds, 1.6% hits;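 active = significant combined selectivity score with lowered wild-type GFP, culture density cut under 30%, mutant RFP and density less affected; inactive = any of these conditions unmet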
# miR-122 sensor: blocks miR-122 activity in Huh7 sensor cells. Huh7 miR-122 Renilla luciferase sensor, 48 h; neutral wells = 0, positive control = 100. activation (reporter increase), % at 12.5 µM. 340,000 compounds, 0.3% hits;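 active = mean replicate activation score at least 90 and every replicate individually at or above 90; inconclusive = only one of the two criteria met; inactive = neither criterion met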;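 note: higher luciferase means less miR-122 activity so hits act as miR-122 inhibitors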
# Numbers without * were called inactive; ? = inconclusive; / = no result given; ! = a repeat was not active; [ ] = remark or other dose.
SMILES,Cneo AK release,DENV2 CPE rescue,E-sel inducer,Ecoli rRNA inh,miR-122 sensor
N#Cc1ccc(-c2ccc3c(c2)[C@H]2[C@H](CCN2S(=O)(=O)c2ccccc2F)[C@@H](CO)N3)cc1,4,-10,0,-15,62[16.7 µM]
CC(CNCCCn1cnc2c(OCc3ccccc3)ncnc21)c1ccccc1 (stereo not drawn),2,5,8,-17*,-12
Cc1noc(C)c1NC(=O)Nc1ccc2c(c1)C(=O)N([C@@H](C)CO)C[C@H](C)[C@@H](CN(C)Cc1ccccc1)O2,-4,29*,0,3,2[16.7 µM]
COCCNC(=O)C[C@@H]1CC[C@H](NS(=O)(=O)c2ccc(C)cc2)[C@H](CO)O1,-1,3,0,2,/
Cc1cccc(OCCn2c(=S)[nH]c3ccccc32)c1,27,/,/,/,/
CC(C)C(OC(=O)c1ccccc1)c1nccc2ccccc12 (stereo not drawn),-1,2,/,-28*,-7
COc1cccc(CNC(=O)C[C@H]2C=C[C@@H](NC(C)=O)[C@@H](CO)O2)c1,-2,3,-1,1,/
CCn1nc(C(=O)Nc2ccc(S(=O)(=O)Nc3nccs3)cc2)c2ccccc2c1=O,1,/,/,/,93*
CNC[C@H]1Oc2ccc(NS(C)(=O)=O)cc2C(=O)N(C)C[C@H]1C,/,/,/,3,/
C[C@H](CO)N1C[C@H](C)[C@@H](CN(C)S(C)(=O)=O)OCCCC[C@H](C)Oc2ccc(NC(=O)Nc3ccc(F)cc3)cc2C1=O,5,26*,0,-3,3[16.7 µM]
Cc1cc(Cn2nc(C(=O)NCC3CC3)cc2-c2ccccc2)on1,0,22*,1,-27*,4
CO/N=C/C(C#N)=C/c1ccc(OC)c(OC)c1,/,0,/,-21,/
COc1ccc(C(C)(NC(C)=O)c2nc(-c3cccc(F)c3)cs2)cc1 (stereo not drawn),-1,29*,0,-10,0
CCOC(=O)C1=C(C)NC2=C(C(=O)CC(C)(C)C2)C1c1ccc(N(C)C)cc1 (stereo not drawn),/,/,/,/,10
CO[C@H]1CN(C)C(=O)c2ccc(NC(=O)C3CCCC3)cc2OC[C@H](C)NC[C@@H]1C,/,12,0,3,/
CC(=O)c1ccc(NC(=O)c2ccc(NC(=O)CCS(=O)(=O)c3cccs3)cc2)cc1,0,/,1,1,-6
CCNC(=O)C[C@H]1CC[C@@H](NC(=O)NC2CCCCC2)[C@H](CO)O1,97*,-2,0,4,/
C[C@H](CO)N1C[C@H](C)[C@H](CN(C)S(=O)(=O)c2ccc(Cl)cc2)Oc2ccc(NS(=O)(=O)c3cccs3)cc2C1=O,50,-3,1,-2,4[16.7 µM]
COc1cc(CNc2nccn3ccnc23)cc(OC)c1,-1,36*,0,-6,0
C[C@@H]1CN([C@@H](C)CO)C(=O)Cc2cc(NC(=O)c3ccncc3)ccc2O[C@H]1CN(C)S(=O)(=O)c1cccs1,-4,24*,/,-4,-1[16.7 µM]
CN(c1ccccc1)S(=O)(=O)c1ccc(C(=O)OCC(=O)NCc2cccs2)cc1,/,4,2,-6,/
CCN(CC)C(=O)c1cn(-c2cccc(OC)c2)c(=O)c2ccccc12,-2,-4,67*,3,/
CC(C)C#Cc1ccc2c(c1)O[C@@H](CN(C)C(=O)C1CCCCC1)[C@@H](C)CN([C@@H](C)CO)S2(=O)=O,/,/,1,3,12[16.7 µM]
CN1C(=O)N[C@@H]2c3ccccc3O[C@@]1(C)[C@@H]2CO,5,20*,/,/,/
O=C(COC(=O)c1ccccc1NCCO)NNC(=O)c1cccs1,-2,4,428*,5,-4
SMILES,Cneo AK release,DENV2 CPE rescue,E-sel inducer,Ecoli rRNA inh,miR-122 sensor
COc1ccc2c3c([nH]c2c1)[C@H](CO)N(Cc1ccccc1F)CC31CN(S(C)(=O)=O)C1,/,12,0,-5,/
O=C(NCCc1ccccc1)[C@@H]1[C@@H](CO)[C@@H]2Cn3c(cccc3=O)[C@H]1N2Cc1ccccn1,2,3,0,2,/
C[C@H]1CN([C@@H](C)CO)S(=O)(=O)c2ccc(C#Cc3cccc(F)c3)cc2O[C@@H]1CN(C)C,94*,-5,-1,-56,15[16.7 µM]
O=[N+]([O-])c1ccc(N=NN(CCO)CCO)cc1,/,2,0,7,/
CS(=O)(=O)c1sc(C#N)c2c1C(=O)CC(c1ccccc1)C2 (stereo not drawn),-5,-17,1,-26*,-28
c1ccc(Cn2ncc3c(Nc4ccccc4)ncnc32)cc1,-1,-5,0,-27*,4
Nc1nc(Nc2cccc(F)c2)nc(N2CCOCC2)c1[N+](=O)[O-],-7,4,0,-29*,5
Cc1ccc(-n2c(-c3ccccc3)c[n+]3c2CCC3)cc1,/,4,/,-8,/
C[C@@H]1CN([C@@H](C)CO)C(=O)c2cc(/C=C/c3ccccc3)cnc2O[C@H]1CN(C)S(=O)(=O)c1ccccc1,42,-2,0,-3,-4[16.7 µM]
O=C(CN1CCN(c2ncccn2)CC1)N(Cc1ccccc1)c1ccc(F)cc1,0,5,/,-35*,/
CCCC(=O)Nc1ccc2c(c1)C(=O)N(C)C[C@H](OC)[C@H](C)CN(C(C)=O)[C@@H](C)CO2,1,5,0,0,10[16.7 µM]
COc1ccc(-c2cc(C(=O)Oc3ccc([N+](=O)[O-])cc3)c3ccccc3n2)cc1,-13,/,/,/,6
CCn1c(=S)sc2c(=O)n(-c3ccccc3)c(=S)[nH]c21,/,-5,1,-30*,/
N#Cc1ccc(-c2csc(NC3=NCCCCC3)n2)cc1,/,/,44*,4,/
O=[N+]([O-])c1ccccc1C(=Nc1ccccc1)c1c(O)cc(O)cc1O,1,2,0,-21*,/
Cc1noc(C)c1S(=O)(=O)N(C)C[C@@H]1OCCCC[C@@H](C)Oc2ccc(NC(=O)Cc3ccccc3)cc2C(=O)N([C@H](C)CO)C[C@H]1C,-4,-6,0,-1,-1[16.7 µM]
O=C(O)c1cccc(CN2C(=O)S/C(=C/c3ccccc3[N+](=O)[O-])C2=O)c1,/,-2,/,-22*,/
O=C(NC1CCC1)[C@@H]1[C@@H](CO)[C@@H]2Cn3c(ccc(C4=CCCCC4)c3=O)[C@@H]2N1C(=O)C1CCOCC1,-3,56*,0,0,/
C[C@@H]1CN([C@@H](C)CO)C(=O)Cc2cc(NC(=O)Nc3ccc4c(c3)OCO4)ccc2O[C@H]1CN(C)S(=O)(=O)c1cccs1,-1,2,1,-7,-6[16.7 µM]
O=C(N/N=C/c1ccc(O)cc1)Nc1cccc2nsnc12,/,-8,18,-31*,/
COc1ccc2c3c([nH]c2c1)[C@@H](CO)N(Cc1nccs1)CC31CN(Cc2cccnc2)C1,/,-6,0,1,/
Cc1ccc(OCc2ccc(C(=O)NN)o2)cc1C,-4,6,0,-32*,2
